Measurements published in ChEMBL document CHEMBL5058577, “EUbOPEN Chemogenomics Library 2 (Multiplex)” (2022).

Test system: U2OS
Assay: Multiplex assay against U2OS
Type: toxicity, cell-based
Details: human
Summary of the method: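 Per cents of healthy-nucleus cells form the tubulin, mitochondrial-mass and membrane-permeability phenotype values. Live cells were stained at seeding with Hoechst33342, BioTracker Green Microtubule Cytoskeleton Dye, MitoTracker Red and Annexin V Alexa Fluor 680. After compound addition they were imaged on a CQ1 microscope at 37°C and 5% CO2, and CellPathfinder machine-learning gating split them into Hoechst high-intensity objects or normal cells, normal cells into healthy, pyknosed or fragmented nuclei, and pyknosed cells into mitotic or apoptotic.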

[1] = 12 h, 1 µM, compound concentration 1 uM, replicate 1
[2] = 12 h, 1 µM, compound concentration 1 uM, replicate 2
[3] = 12 h, 10 µM, compound concentration 10 uM, replicate 1
[4] = 12 h, 10 µM, compound concentration 10 uM, replicate 2
[5] = 24 h, 1 µM, compound concentration 1 uM, replicate 1
[6] = 24 h, 1 µM, compound concentration 1 uM, replicate 2
[7] = 24 h, 10 µM, compound concentration 10 uM, replicate 1
[8] = 24 h, 10 µM, compound concentration 10 uM, replicate 2
[9] = 48 h, 1 µM, compound concentration 1 uM, replicate 1
[10] = 48 h, 1 µM, compound concentration 1 uM, replicate 2
[11] = 48 h, 10 µM, compound concentration 10 uM, replicate 1
[12] = 48 h, 10 µM, compound concentration 10 uM, replicate 2

Compound: Cc1cc(NC(=O)NCCN2CCC(O)(Cc3ccccc3)CC2)c2ccccc2n1 [PALOSURAN]
- Population Apoptotic (%) [1]: 80%
- Population Fragmented Nuclei (%) [1]: 27%
- Population Healthy Nuclei (%) [1]: 65%
- Population Hoechst High Intensity Objects (%) [1]: 1%
- Population Membrane Permeable-Phenotype (%) [1]: 4%
- Population Mitochondria Different-Phenotype (%) [1]: 2%
- Population Mitotic Cells (%) [1]: 20%
- Population Normal (%) [1]: 98%
- Population Pyknosed Nuclei (%) [1]: 6%
- Population Tubulin-Different-Phenotype (%) [1]: 1%
- Total Cell Count [1]: 220
- Population Apoptotic (%) [2]: 71%
- Population Fragmented Nuclei (%) [2]: 19%
- Population Healthy Nuclei (%) [2]: 71%
- Population Hoechst High Intensity Objects (%) [2]: 0%
- Population Membrane Permeable-Phenotype (%) [2]: 2%
- Population Mitochondria Different-Phenotype (%) [2]: 0%
- Population Mitotic Cells (%) [2]: 28%
- Population Normal (%) [2]: 100%
- Population Pyknosed Nuclei (%) [2]: 9%
- Total Cell Count [2]: 145
- Population Apoptotic (%) [3]: 72%
- Population Fragmented Nuclei (%) [3]: 30%
- Population Healthy Nuclei (%) [3]: 59%
- Population Hoechst High Intensity Objects (%) [3]: 3%
- Population Membrane Permeable-Phenotype (%) [3]: 6%
- Population Mitochondria Different-Phenotype (%) [3]: 1%
- Population Mitotic Cells (%) [3]: 28%
- Population Normal (%) [3]: 96%
- Population Pyknosed Nuclei (%) [3]: 9%
- Population Tubulin-Different-Phenotype (%) [3]: 1%
- Total Cell Count [3]: 266
- Population Apoptotic (%) [4]: 66%
- Population Fragmented Nuclei (%) [4]: 17%
- Population Healthy Nuclei (%) [4]: 70%
- Population Membrane Permeable-Phenotype (%) [4]: 12%
- Population Mitochondria Different-Phenotype (%) [4]: 2%
- Population Mitotic Cells (%) [4]: 33%
- Population Pyknosed Nuclei (%) [4]: 11%
- Population Tubulin-Different-Phenotype (%) [4]: 8%
- Total Cell Count [4]: 107
- Population Apoptotic (%) [5]: 94%
- Population Fragmented Nuclei (%) [5]: 26%
- Population Healthy Nuclei (%) [5]: 66%
- Population Hoechst High Intensity Objects (%) [5]: 1%
- Population Membrane Permeable-Phenotype (%) [5]: 3%
- Population Mitochondria Different-Phenotype (%) [5]: 3%
- Population Mitotic Cells (%) [5]: 5%
- Population Normal (%) [5]: 98%
- Population Pyknosed Nuclei (%) [5]: 6%
- Population Tubulin-Different-Phenotype (%) [5]: 2%
- Total Cell Count [5]: 276
- Population Apoptotic (%) [6]: 66%
- Population Fragmented Nuclei (%) [6]: 17%
- Population Healthy Nuclei (%) [6]: 74%
- Population Membrane Permeable-Phenotype (%) [6]: 7%
- Population Mitochondria Different-Phenotype (%) [6]: 7%
- Population Mitotic Cells (%) [6]: 33%
- Population Pyknosed Nuclei (%) [6]: 8%
- Population Tubulin-Different-Phenotype (%) [6]: 3%
- Total Cell Count [6]: 173
- Population Apoptotic (%) [7]: 92%
- Population Fragmented Nuclei (%) [7]: 26%
- Population Healthy Nuclei (%) [7]: 65%
- Population Hoechst High Intensity Objects (%) [7]: 3%
- Population Membrane Permeable-Phenotype (%) [7]: 4%
- Population Mitochondria Different-Phenotype (%) [7]: 0%
- Population Mitotic Cells (%) [7]: 8%
- Population Normal (%) [7]: 96%
- Population Pyknosed Nuclei (%) [7]: 8%
- Population Tubulin-Different-Phenotype (%) [7]: 2%
- Total Cell Count [7]: 297
- Population Apoptotic (%) [8]: 75%
- Population Fragmented Nuclei (%) [8]: 19%
- Population Healthy Nuclei (%) [8]: 74%
- Population Membrane Permeable-Phenotype (%) [8]: 11%
- Population Mitochondria Different-Phenotype (%) [8]: 1%
- Population Mitotic Cells (%) [8]: 25%
- Population Pyknosed Nuclei (%) [8]: 6%
- Population Tubulin-Different-Phenotype (%) [8]: 5%
- Total Cell Count [8]: 129
- Population Apoptotic (%) [9]: 96%
- Population Fragmented Nuclei (%) [9]: 25%
- Population Healthy Nuclei (%) [9]: 68%
- Population Hoechst High Intensity Objects (%) [9]: 1%
- Population Membrane Permeable-Phenotype (%) [9]: 5%
- Population Mitochondria Different-Phenotype (%) [9]: 3%
- Population Mitotic Cells (%) [9]: 3%
- Population Normal (%) [9]: 98%
- Population Pyknosed Nuclei (%) [9]: 6%
- Population Tubulin-Different-Phenotype (%) [9]: 3%
- Total Cell Count [9]: 411
- Population Apoptotic (%) [10]: 84%
- Population Fragmented Nuclei (%) [10]: 15%
- Population Healthy Nuclei (%) [10]: 73%
- Population Hoechst High Intensity Objects (%) [10]: 3%
- Population Membrane Permeable-Phenotype (%) [10]: 7%
- Population Mitochondria Different-Phenotype (%) [10]: 5%
- Population Mitotic Cells (%) [10]: 16%
- Population Normal (%) [10]: 97%
- Population Pyknosed Nuclei (%) [10]: 11%
- Population Tubulin-Different-Phenotype (%) [10]: 4%
- Total Cell Count [10]: 233
- Population Apoptotic (%) [11]: 97%
- Population Fragmented Nuclei (%) [11]: 20%
- Population Healthy Nuclei (%) [11]: 70%
- Population Hoechst High Intensity Objects (%) [11]: 1%
- Population Membrane Permeable-Phenotype (%) [11]: 5%
- Population Mitochondria Different-Phenotype (%) [11]: 2%
- Population Mitotic Cells (%) [11]: 2%
- Population Normal (%) [11]: 98%
- Population Pyknosed Nuclei (%) [11]: 9%
- Population Tubulin-Different-Phenotype (%) [11]: 2%
- Total Cell Count [11]: 421
- Population Apoptotic (%) [12]: 89%
- Population Fragmented Nuclei (%) [12]: 16%
- Population Healthy Nuclei (%) [12]: 72%
- Population Membrane Permeable-Phenotype (%) [12]: 7%
- Population Mitochondria Different-Phenotype (%) [12]: 4%
- Population Mitotic Cells (%) [12]: 10%
- Population Pyknosed Nuclei (%) [12]: 10%
- Population Tubulin-Different-Phenotype (%) [12]: 1%
- Total Cell Count [12]: 180
